Data published in ChEMBL document CHEMBL1140200, “Synthesis and pharmacological evaluation of a second generation of pyridothiadiazine 1,1-dioxides acting as AMPA potentiators” (Bioorg Med Chem, 2008).
Calls of active or inactive are those of the source. The rule behind the calls is not given here.

Key:
[1] = system: Oocyte; assay: Potentiation of Wistar rat AMPA receptor expressed in Xenopus laevis oocytes assessed as 2-fold increase in amplitude of (S)-AMPA-induced current by two electrode voltage-clamp method; format: cell-based
Summary of the method: (§1)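 Xenopus oocytes were injected with rat cortex poly(A+) mRNA (1 mg/mL) and kept 3–4 days at 18 °C in Barth's solution before voltage-clamp recording. (S)-AMPA alone was applied until two similar inward currents were obtained; their mean was set as 100%. Drug was bath-applied at successive increasing concentrations every 5 min 45 s, on 2–3 oocytes. EC2X and EC5X were interpolated as twofold and fivefold current increases; EC50 was taken at half-maximal potentiation.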

[2] = system: Oocyte; assay: Potentiation of Wistar rat AMPA receptor expressed in Xenopus laevis oocytes assessed as 5-fold increase in amplitude of (S)-AMPA-induced current by two electrode voltage-clamp method; format: cell-based; summary of the method: as §1
[3] = system: Oocyte; assay: Potentiation of Wistar rat AMPA receptor expressed in Xenopus laevis oocytes assessed as increase in amplitude of (S)-[…] current by two electrode voltage-clamp method relative to AMPA; format: cell-based; design: concentration or dose not given beside the values; summary of the method: as §1
[4] = system: Rattus norvegicus; assay: Cognitive enhancing effect in Wistar rat assessed as improvement in juvenile recognition behavior at 0.3 mg/kp, ip; format: functional, organism-based
Summary of the method: (§2)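 Adult rats were housed individually for 2 days before testing. After 5-min habituation in the home cage, a 21-day juvenile was introduced for a 5-min session and investigation time T1 was recorded on video. Dosing was i.p. 1 min after that session. The same juvenile was reintroduced 120 min later for 5 min (T2). T2–T1 was analysed by one-way ANOVA; n = 8.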

[5] = system: Rattus norvegicus; assay: Cognitive enhancing effect in Wistar rat assessed as improvement in juvenile recognition behavior at 1 mg/kp, ip; format: functional, organism-based; summary of the method: as §2
[6] = system: Rattus norvegicus; assay: Cognitive enhancing effect in Wistar rat assessed as improvement in juvenile recognition behavior at 3 mg/kp, ip; format: functional, organism-based; summary of the method: as §2
[7] = system: Rattus norvegicus; assay: Cognitive enhancing effect in Wistar rat assessed as improvement in juvenile recognition behavior at 100 mg/kp, po; format: functional, organism-based
[8] = system: Rattus norvegicus; assay: Cognitive enhancing effect in Wistar rat at 3 mg/kp, ip after 1 hr by one-trial object recognition test; format: functional, organism-based
Summary of the method: (§3)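 Adult rats had three 3-min sessions 24 h apart. Two similar objects were presented in session 2. In the last session one object was replaced by a new one. Compound or vehicle was given i.p. 1 h before each session at 0.3, 1, 3 or 10 mg/kg. The read-out was the discrimination index (new − familiar exploration / total exploration) in the last session.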

[9] = system: Rattus norvegicus; assay: Cognitive enhancing effect in Wistar rat at 10 mg/kp, ip after 1 hr by one-trial object recognition test; format: functional, organism-based; summary of the method: as §3
[10] = system: Rattus norvegicus; assay: Cognitive enhancing effect in Wistar rat at 100 mg/kp, po after 1 hr by one-trial object recognition test; format: functional, organism-based
[11] = system: Rattus norvegicus; assay: Toxicity in Wistar rat at 100 mg/kp, po; format: organism-based; conditions: in vivo
[12] = species on record: Rattus norvegicus; assay: Cognitive enhancing effect in Wistar rat after 1 hr by one-trial object recognition test; format: functional, organism-based; summary of the method: as §3
[13] = Lipophilicity, log P by shake flask method; format: physicochemical; conditions: octanol/water
Summary of the method: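 Partition coefficient was measured between 1-octanol and phosphate buffer, pH 7.40, by shake-flask, using 1×10^-4 M stock drug solutions in octanol or buffer. Drug concentration after partition was measured by UV spectrophotometry at maximum absorbance.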

| EC [1] | EC [2] | Activity [3] | Compound | other results |
| --- | --- | --- | --- | --- |
| 21 µM | 51 µM |  | CN1CNS(=O)(=O)c2ncccc21 |  |
| 29 µM | 78 µM | > 1100% | CCN1CNS(=O)(=O)c2cc(Br)ccc21 |  |
| 110 µM | 335 µM |  | CCN1CN(C)S(=O)(=O)c2cc(Cl)cnc21 |  |
| 38 µM | 96 µM |  | CCN1CN(C)S(=O)(=O)c2ncccc21 |  |
| 134 µM | 509 µM | > 700% | CC1Nc2ccc(Cl)cc2S(=O)(=O)N1 (stereo not drawn) |  |
| 25 µM | 95 µM | > 1300% | CCN1CNS(=O)(=O)c2cc(C)ccc21 |  |
| 160 µM | > 300 µM |  | CCN1CNS(=O)(=O)c2cc(Br)cnc21 |  |
| 146 µM | > 300 µM |  | Cc1cnc2c(c1)N(C)CNS2(=O)=O |  |
| > 1000 µM | > 1000 µM |  | CCN1CNS(=O)(=O)c2cc(C)cnc21 |  |
| 200 µM | 500 µM |  | CN1CNS(=O)(=O)c2cccnc21 |  |
| 21 µM | 81 µM |  | CN1CNS(=O)(=O)c2cc(Cl)cnc21 |  |
| 20 µM | 44 µM | 1090% | CCN1CNS(=O)(=O)c2cc(Cl)cnc21 | Activity [4]: Active; Activity [5]: Active; Activity [6]: Active; Activity [7]: inactive; Activity [8]: Active; Activity [9]: Active; Activity [10]: inactive; Activity [11]: Non-toxic; Activity [12]: Dose-dependent effect |
| 1.6 µM | 9.8 µM | 844% | NS(=O)(=O)c1cc2c(cc1Cl)NC(C1CC3C=CC1C3)NS2(=O)=O (stereo not drawn) |  |
| 116 µM | > 300 µM |  | CCN1CNS(=O)(=O)c2ncc(C)cc21 | logP [13]: 0.41 |
| > 100 µM |  |  | CN1CNS(=O)(=O)c2cc(F)cnc21 |  |
|  |  |  | CCN1CNS(=O)(=O)c2ncccc21 | logP [13]: 0.12 |
| 24.6 µM | 78.2 µM | 1260% | O=S1(=O)N[C@H]2CCCN2c2ccccc21 |  |
| 86 µM | > 300 µM |  | CCN1CN(C)S(=O)(=O)c2ncc(C)cc21 |  |
| 123 µM | 300 µM | > 422% | CCN1CNS(=O)(=O)c2cc(F)cnc21 |  |
